Test results taken from ChEMBL document CHEMBL5058577, “EUbOPEN Chemogenomics Library 2 (Multiplex)” (2022).

Tested on: U2OS
Test: Multiplex assay against U2OS
Assay type: toxicity, cell-based
Details: human
In short: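 Live cells were stained at seeding with Hoechst33342, BioTracker Green Microtubule Cytoskeleton Dye, MitoTracker Red and Annexin V Alexa Fluor 680, then imaged on a CQ1 microscope at 37°C and 5% CO2 after compound addition. CellPathfinder machine-learning gating split cells into Hoechst high-intensity objects or normal cells. Normal cells were split into healthy, pyknosed or fragmented nuclei, and pyknosed cells into mitotic or apoptotic. Tubulin, mitochondrial-mass and membrane-permeability phenotypes are per cents of healthy-nucleus cells.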

[1] = 12 h, 1 µM, compound concentration 1 uM, replicate 1
[2] = 12 h, 1 µM, compound concentration 1 uM, replicate 2
[3] = 12 h, 10 µM, compound concentration 10 uM, replicate 1
[4] = 12 h, 10 µM, compound concentration 10 uM, replicate 2
[5] = 24 h, 1 µM, compound concentration 1 uM, replicate 1
[6] = 24 h, 1 µM, compound concentration 1 uM, replicate 2
[7] = 24 h, 10 µM, compound concentration 10 uM, replicate 1
[8] = 24 h, 10 µM, compound concentration 10 uM, replicate 2
[9] = 48 h, 1 µM, compound concentration 1 uM, replicate 1
[10] = 48 h, 1 µM, compound concentration 1 uM, replicate 2
[11] = 48 h, 10 µM, compound concentration 10 uM, replicate 1
[12] = 48 h, 10 µM, compound concentration 10 uM, replicate 2

Cc1sc2c(c1C)C(c1ccc(Cl)cc1)=N[C@H](CC(=O)OC(C)(C)C)c1nnc(C)n1-2
Population Apoptotic (%) [1]: 81%
Population Fragmented Nuclei (%) [1]: 28%
Population Healthy Nuclei (%) [1]: 63%
Population Hoechst High Intensity Objects (%) [1]: 2%
Population Membrane Permeable-Phenotype (%) [1]: 7%
Population Mitochondria Different-Phenotype (%) [1]: 4%
Population Mitotic Cells (%) [1]: 18%
Population Normal (%) [1]: 97%
Population Pyknosed Nuclei (%) [1]: 8%
Population Tubulin-Different-Phenotype (%) [1]: 4%
Total Cell Count [1]: 256
Population Apoptotic (%) [2]: 71%
Population Fragmented Nuclei (%) [2]: 16%
Population Healthy Nuclei (%) [2]: 77%
Population Hoechst High Intensity Objects (%) [2]: 4%
Population Mitochondria Different-Phenotype (%) [2]: 2%
Population Mitotic Cells (%) [2]: 28%
Population Normal (%) [2]: 95%
Population Pyknosed Nuclei (%) [2]: 6%
Total Cell Count [2]: 120
Population Apoptotic (%) [3]: 51%
Population Fragmented Nuclei (%) [3]: 32%
Population Healthy Nuclei (%) [3]: 56%
Population Hoechst High Intensity Objects (%) [3]: 2%
Population Membrane Permeable-Phenotype (%) [3]: 42%
Population Mitochondria Different-Phenotype (%) [3]: 35%
Population Mitotic Cells (%) [3]: 48%
Population Normal (%) [3]: 97%
Population Pyknosed Nuclei (%) [3]: 11%
Population Tubulin-Different-Phenotype (%) [3]: 39%
Total Cell Count [3]: 240
Population Apoptotic (%) [4]: 90%
Population Fragmented Nuclei (%) [4]: 22%
Population Healthy Nuclei (%) [4]: 68%
Population Hoechst High Intensity Objects (%) [4]: 0%
Population Membrane Permeable-Phenotype (%) [4]: 13%
Population Mitochondria Different-Phenotype (%) [4]: 24%
Population Mitotic Cells (%) [4]: 10%
Population Normal (%) [4]: 100%
Population Pyknosed Nuclei (%) [4]: 8%
Population Tubulin-Different-Phenotype (%) [4]: 11%
Total Cell Count [4]: 118
Population Apoptotic (%) [5]: 77%
Population Fragmented Nuclei (%) [5]: 22%
Population Healthy Nuclei (%) [5]: 69%
Population Hoechst High Intensity Objects (%) [5]: 0%
Population Membrane Permeable-Phenotype (%) [5]: 5%
Population Mitochondria Different-Phenotype (%) [5]: 1%
Population Mitotic Cells (%) [5]: 22%
Population Normal (%) [5]: 99%
Population Pyknosed Nuclei (%) [5]: 7%
Population Tubulin-Different-Phenotype (%) [5]: 1%
Total Cell Count [5]: 280
Population Apoptotic (%) [6]: 75%
Population Fragmented Nuclei (%) [6]: 20%
Population Healthy Nuclei (%) [6]: 70%
Population Hoechst High Intensity Objects (%) [6]: 3%
Population Mitochondria Different-Phenotype (%) [6]: 2%
Population Mitotic Cells (%) [6]: 25%
Population Normal (%) [6]: 96%
Population Pyknosed Nuclei (%) [6]: 8%
Population Tubulin-Different-Phenotype (%) [6]: 2%
Total Cell Count [6]: 149
Population Apoptotic (%) [7]: 83%
Population Fragmented Nuclei (%) [7]: 29%
Population Healthy Nuclei (%) [7]: 57%
Population Hoechst High Intensity Objects (%) [7]: 2%
Population Membrane Permeable-Phenotype (%) [7]: 17%
Population Mitochondria Different-Phenotype (%) [7]: 17%
Population Mitotic Cells (%) [7]: 16%
Population Normal (%) [7]: 97%
Population Pyknosed Nuclei (%) [7]: 13%
Population Tubulin-Different-Phenotype (%) [7]: 8%
Total Cell Count [7]: 280
Population Apoptotic (%) [8]: 76%
Population Fragmented Nuclei (%) [8]: 24%
Population Healthy Nuclei (%) [8]: 65%
Population Hoechst High Intensity Objects (%) [8]: 0%
Population Membrane Permeable-Phenotype (%) [8]: 7%
Population Mitochondria Different-Phenotype (%) [8]: 25%
Population Mitotic Cells (%) [8]: 23%
Population Normal (%) [8]: 99%
Population Pyknosed Nuclei (%) [8]: 10%
Population Tubulin-Different-Phenotype (%) [8]: 3%
Total Cell Count [8]: 130
Population Apoptotic (%) [9]: 77%
Population Fragmented Nuclei (%) [9]: 20%
Population Healthy Nuclei (%) [9]: 72%
Population Hoechst High Intensity Objects (%) [9]: 1%
Population Membrane Permeable-Phenotype (%) [9]: 5%
Population Mitochondria Different-Phenotype (%) [9]: 2%
Population Mitotic Cells (%) [9]: 22%
Population Normal (%) [9]: 98%
Population Pyknosed Nuclei (%) [9]: 6%
Population Tubulin-Different-Phenotype (%) [9]: 2%
Total Cell Count [9]: 415
Population Apoptotic (%) [10]: 96%
Population Fragmented Nuclei (%) [10]: 21%
Population Healthy Nuclei (%) [10]: 64%
Population Hoechst High Intensity Objects (%) [10]: 3%
Population Membrane Permeable-Phenotype (%) [10]: 7%
Population Mitochondria Different-Phenotype (%) [10]: 7%
Population Mitotic Cells (%) [10]: 3%
Population Normal (%) [10]: 96%
Population Pyknosed Nuclei (%) [10]: 14%
Population Tubulin-Different-Phenotype (%) [10]: 5%
Total Cell Count [10]: 228
Population Apoptotic (%) [11]: 86%
Population Fragmented Nuclei (%) [11]: 23%
Population Healthy Nuclei (%) [11]: 57%
Population Hoechst High Intensity Objects (%) [11]: 2%
Population Membrane Permeable-Phenotype (%) [11]: 11%
Population Mitochondria Different-Phenotype (%) [11]: 7%
Population Mitotic Cells (%) [11]: 13%
Population Normal (%) [11]: 97%
Population Pyknosed Nuclei (%) [11]: 18%
Population Tubulin-Different-Phenotype (%) [11]: 5%
Total Cell Count [11]: 342
Population Apoptotic (%) [12]: 89%
Population Fragmented Nuclei (%) [12]: 20%
Population Healthy Nuclei (%) [12]: 68%
Population Hoechst High Intensity Objects (%) [12]: 1%
Population Mitochondria Different-Phenotype (%) [12]: 8%
Population Mitotic Cells (%) [12]: 10%
Population Normal (%) [12]: 98%
Population Pyknosed Nuclei (%) [12]: 11%
Population Tubulin-Different-Phenotype (%) [12]: 3%
Total Cell Count [12]: 174

COc1cc(C(=O)N2CC[C@@H](O)[C@@H](N)C2)cc2nc(-c3cc4ccccc4n3CC3CC3)n(C)c12.Cl
Population Apoptotic (%) [1]: 50%
Population Fragmented Nuclei (%) [1]: 32%
Population Healthy Nuclei (%) [1]: 53%
Population Hoechst High Intensity Objects (%) [1]: 4%
Population Membrane Permeable-Phenotype (%) [1]: 38%
Population Mitochondria Different-Phenotype (%) [1]: 16%
Population Mitotic Cells (%) [1]: 50%
Population Normal (%) [1]: 95%
Population Pyknosed Nuclei (%) [1]: 14%
Population Tubulin-Different-Phenotype (%) [1]: 29%
Total Cell Count [1]: 223
Population Apoptotic (%) [2]: 75%
Population Fragmented Nuclei (%) [2]: 15%
Population Healthy Nuclei (%) [2]: 75%
Population Hoechst High Intensity Objects (%) [2]: 1%
Population Membrane Permeable-Phenotype (%) [2]: 20%
Population Mitochondria Different-Phenotype (%) [2]: 18%
Population Mitotic Cells (%) [2]: 25%
Population Normal (%) [2]: 98%
Population Pyknosed Nuclei (%) [2]: 8%
Population Tubulin-Different-Phenotype (%) [2]: 15%
Total Cell Count [2]: 92
Population Apoptotic (%) [3]: 68%
Population Fragmented Nuclei (%) [3]: 23%
Population Healthy Nuclei (%) [3]: 38%
Population Hoechst High Intensity Objects (%) [3]: 6%
Population Membrane Permeable-Phenotype (%) [3]: 75%
Population Mitochondria Different-Phenotype (%) [3]: 88%
Population Mitotic Cells (%) [3]: 31%
Population Normal (%) [3]: 93%
Population Pyknosed Nuclei (%) [3]: 37%
Population Tubulin-Different-Phenotype (%) [3]: 96%
Total Cell Count [3]: 208
Population Apoptotic (%) [4]: 56%
Population Fragmented Nuclei (%) [4]: 16%
Population Healthy Nuclei (%) [4]: 61%
Population Hoechst High Intensity Objects (%) [4]: 5%
Population Membrane Permeable-Phenotype (%) [4]: 79%
Population Mitochondria Different-Phenotype (%) [4]: 91%
Population Mitotic Cells (%) [4]: 44%
Population Normal (%) [4]: 94%
Population Pyknosed Nuclei (%) [4]: 22%
Population Tubulin-Different-Phenotype (%) [4]: 94%
Total Cell Count [4]: 120
Population Apoptotic (%) [5]: 78%
Population Fragmented Nuclei (%) [5]: 28%
Population Healthy Nuclei (%) [5]: 54%
Population Hoechst High Intensity Objects (%) [5]: 3%
Population Membrane Permeable-Phenotype (%) [5]: 19%
Population Mitochondria Different-Phenotype (%) [5]: 14%
Population Mitotic Cells (%) [5]: 21%
Population Normal (%) [5]: 96%
Population Pyknosed Nuclei (%) [5]: 17%
Population Tubulin-Different-Phenotype (%) [5]: 12%
Total Cell Count [5]: 243
Population Apoptotic (%) [6]: 75%
Population Fragmented Nuclei (%) [6]: 18%
Population Healthy Nuclei (%) [6]: 69%
Population Hoechst High Intensity Objects (%) [6]: 2%
Population Membrane Permeable-Phenotype (%) [6]: 17%
Population Mitochondria Different-Phenotype (%) [6]: 18%
Population Mitotic Cells (%) [6]: 25%
Population Normal (%) [6]: 97%
Population Pyknosed Nuclei (%) [6]: 11%
Population Tubulin-Different-Phenotype (%) [6]: 17%
Total Cell Count [6]: 109
Population Apoptotic (%) [7]: 84%
Population Fragmented Nuclei (%) [7]: 25%
Population Healthy Nuclei (%) [7]: 35%
Population Hoechst High Intensity Objects (%) [7]: 4%
Population Membrane Permeable-Phenotype (%) [7]: 57%
Population Mitochondria Different-Phenotype (%) [7]: 88%
Population Mitotic Cells (%) [7]: 15%
Population Normal (%) [7]: 95%
Population Pyknosed Nuclei (%) [7]: 38%
Population Tubulin-Different-Phenotype (%) [7]: 78%
Total Cell Count [7]: 222
Population Apoptotic (%) [8]: 71%
Population Fragmented Nuclei (%) [8]: 26%
Population Healthy Nuclei (%) [8]: 48%
Population Membrane Permeable-Phenotype (%) [8]: 50%
Population Mitochondria Different-Phenotype (%) [8]: 85%
Population Mitotic Cells (%) [8]: 28%
Population Pyknosed Nuclei (%) [8]: 25%
Population Tubulin-Different-Phenotype (%) [8]: 90%
Total Cell Count [8]: 133
Population Apoptotic (%) [9]: 82%
Population Fragmented Nuclei (%) [9]: 23%
Population Healthy Nuclei (%) [9]: 61%
Population Hoechst High Intensity Objects (%) [9]: 2%
Population Membrane Permeable-Phenotype (%) [9]: 9%
Population Mitochondria Different-Phenotype (%) [9]: 5%
Population Mitotic Cells (%) [9]: 17%
Population Normal (%) [9]: 97%
Population Pyknosed Nuclei (%) [9]: 15%
Population Tubulin-Different-Phenotype (%) [9]: 5%
Total Cell Count [9]: 304
Population Apoptotic (%) [10]: 76%
Population Membrane Permeable-Phenotype (%) [10]: 17%
Population Mitochondria Different-Phenotype (%) [10]: 11%
Population Mitotic Cells (%) [10]: 23%
Population Pyknosed Nuclei (%) [10]: 14%
Population Tubulin-Different-Phenotype (%) [10]: 12%
Total Cell Count [10]: 149
Population Apoptotic (%) [11]: 88%
Population Fragmented Nuclei (%) [11]: 29%
Population Healthy Nuclei (%) [11]: 35%
Population Hoechst High Intensity Objects (%) [11]: 12%
Population Membrane Permeable-Phenotype (%) [11]: 47%
Population Mitochondria Different-Phenotype (%) [11]: 65%
Population Mitotic Cells (%) [11]: 11%
Population Normal (%) [11]: 87%
Population Pyknosed Nuclei (%) [11]: 35%
Population Tubulin-Different-Phenotype (%) [11]: 62%
Total Cell Count [11]: 232
Population Apoptotic (%) [12]: 92%
Population Fragmented Nuclei (%) [12]: 30%
Population Hoechst High Intensity Objects (%) [12]: 6%
Population Mitochondria Different-Phenotype (%) [12]: 84%
Population Mitotic Cells (%) [12]: 7%
Population Normal (%) [12]: 93%
Population Pyknosed Nuclei (%) [12]: 34%
Population Tubulin-Different-Phenotype (%) [12]: 75%
Total Cell Count [12]: 131
